A selection: hits, their analogues and other compounds. The true share with any hit is near 4.3%.
B2AR ag – human beta-2 adrenergic receptor agonism by FAP | P07550 | Am2.2-beta2AR cells, FAP receptor internalization, flow cytometry | response, % (concentration not given with the values) | 340,000 compounds, 0.43% hits;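 active = response above a set limit, near 3 SD of response in nonfluorescent compounds, cut at about 42% in these data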
Target sequence (P07550 whole entry, looked up): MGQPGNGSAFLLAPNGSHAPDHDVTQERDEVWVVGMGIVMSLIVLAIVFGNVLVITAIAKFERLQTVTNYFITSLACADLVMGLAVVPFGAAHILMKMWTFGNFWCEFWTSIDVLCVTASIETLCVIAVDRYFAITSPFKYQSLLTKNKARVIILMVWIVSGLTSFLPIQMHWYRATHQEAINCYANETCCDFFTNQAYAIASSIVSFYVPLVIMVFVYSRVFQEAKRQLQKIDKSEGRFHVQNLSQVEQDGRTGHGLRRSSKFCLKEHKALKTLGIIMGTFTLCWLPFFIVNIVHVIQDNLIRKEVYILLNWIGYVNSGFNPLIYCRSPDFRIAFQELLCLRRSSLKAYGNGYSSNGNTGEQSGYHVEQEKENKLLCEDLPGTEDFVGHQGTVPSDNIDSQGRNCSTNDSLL
TAAR1 antag – human TAAR1 antagonism. 360,000 compounds, 1.5% hits. AID 624466. CHO RD-HGA16 TAAR1, Fluo-8 calcium fluorescence, antagonist. inhibition, % at 3 µM;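 active = inhibition above a per-plate cutoff, the mean inhibition of test compounds on that plate plus 3 SD, cut at about 49% in these data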
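test system = CHO RD-HGA16 cells bearing hTAAR1 | replication = singlicate | controls = DMSO-only wells and EC80 β-PEA-stimulated wells | reagent = EC80 β-phenethylamine stimulus | read-out basis = percent inhibition of PEA-evoked calcium signal, max/basal emission ratio | schedule = seeding 17-24 h prior, 75-min 37 °C, 30-min RT dye loading | signal = kinetic Fluo-8 calcium fluorescence measurement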
TAAR1 agonist – human TAAR1 agonism; 360,000 compounds, 0.99% hits; CHO RD-HGA16 TAAR1, Fluo-8 calcium fluorescence; vehicle wells 0%, saturating PEA agonist 100%; AID 624467; activation, % at 3 µM; Q96RJ0;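 active = activation above the mean activation of all test compounds in the run plus 3 SD, cut at about 38% in these data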
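System: CHO-derived RD-HGA16 cells with stable Gα16 and human TAAR1. Times: 17-24 h plating, Fluo-8 75 min 37 °C, 30 min RT. Measured by: calcium-sensitive Fluo-8 signal, excitation 470-495, emission 515-575 nm. Read-out basis: % activation relative to PEA EC100 response. Control set: DMSO and PEA EC100. Repeats: no replicates (n 1).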
MC4R antagonist – blocks human MC4R cAMP signaling; 360,000 compounds, 0.48% hits; MC4R-expressing cells, MTII-stimulated cAMP, LANCE TR-FRET; inhibition, % at 6.5 µM;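 active = inhibition above its plate's cutoff, the mean of tested wells on that plate plus 3 SD, cut at about 29% in these data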
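Assay system: human MC4R-expressing U2OS cells; reagent: Melanotan II stimulation of cells; dosing: 6.5 µM single dose; timing: compound 30 min, challenge 1 h, detection 1 h; signal: TR-FRET cAMP assay; replicates: one well per compound, no replicates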
HTR2A ag – mouse HTR2A agonism via beta-arrestin recruitment; P35363; CHO-K1 mHTR2A beta-arrestin complementation, luminescence; percent of 30 µM serotonin response; activation, % at 7.6 µM; 360,000 compounds, 0.66% hits;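 active = activation above a run cutoff, the mean activation of all tested compounds plus 3 SD, cut at about 14% in these data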
MC4R ag barr – activates human MC4R beta-arrestin recruitment; P32245; U2OS MC4R beta-arrestin complementation, luminescence; percent of melanotan II response, DMSO zero; activation, % at 8.9 µM; 360,000 compounds, 0.98% hits; AID 540308;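 active = activation above a per-plate cutoff, the mean activation of sample wells on that plate plus 3 SD, cut at about 8% in these data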
MOR ag counter – OPRM1 agonism in mouse HTR2A counterscreen | shares compounds with HTR2A ag | U2OS OPRM1 beta-arrestin PathHunter, luminescence; DMSO 0%, DAMGO 9.3 µM 100% | activation, % at 9.3 µM | 2,300 compounds, 5.3% hits | AID 624380;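 active = mean activation above the mean of DMSO-only wells plus 3 SD, cut at about 0.5% in these data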
HTR2A ag conf – confirmation of mouse HTR2A serotonin receptor agonists. shares compounds with HTR2A ag. CHO-K1 PathHunter beta-arrestin recruitment, luminescence; DMSO 0%, 30 µM serotonin 100%. activation, % at 7.6 µM. 2,300 compounds, 19% hits. AID 624381;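 active = mean activation across triplicates above the hit threshold derived in the original primary screen, cut at about 15% in these data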
Each line names hits and unclear results; the compound was inactive in the other large screens (follow-up assays come after a bar, where shown).

CC(OC(=O)c1ccccc1Br)C(=O)Nc1nc(-c2cccc([N+](=O)[O-])c2)cs1 (centres undefined)	HTR2A ag 16.6 | MOR ag counter inactive | HTR2A ag conf inactive
CC(=O)N1CCC(C(=O)Nc2ccc(S(=O)(=O)N3CCCCC3)cc2)CC1	none
O=c1c2nnn(-c3ccc(Br)cc3)c2ncn1Cc1ccccn1	none
Cc1ccnc(NS(=O)(=O)c2ccc(NC(=O)c3snnc3C)cc2)n1	HTR2A ag 14.8 | MOR ag counter inactive | HTR2A ag conf inactive
Cc1noc(C)c1NC(=O)N(C)C[C@H]1OCc2cnnn2CCCC(=O)N([C@H](C)CO)C[C@H]1C	none (no result: B2AR ag, MC4R antagonist, MC4R ag barr)
Cc1nc2cc(Cl)c([N+](=O)[O-])cc2s1	HTR2A ag 18.5 | MOR ag counter inactive | HTR2A ag conf inactive
CCc1cc2c(SCc3ccc(C(=O)OC)o3)ncnc2s1	HTR2A ag 15 | MOR ag counter inactive | HTR2A ag conf inactive
COc1cccc(N2CCN(S(=O)(=O)c3ccc4nc(-c5ccccc5)[nH]c4c3)CC2)c1	HTR2A ag 16 | MOR ag counter inactive | HTR2A ag conf inactive
NC(N)=NC(=O)Cc1c(Cl)cccc1Cl	HTR2A ag 30 | MOR ag counter inactive | HTR2A ag conf 40
COc1ccc(CC2(CO)CCN(Cc3cc4ccccc4o3)CC2)cc1	HTR2A ag 40 | MOR ag counter inactive | HTR2A ag conf 66
CC(C(=O)O)c1ccc(C(=O)c2cccs2)cc1 (centres undefined)	HTR2A ag 18.2 | MOR ag counter inactive | HTR2A ag conf 49.5
CSc1ccccc1C(=O)Nc1ccccc1C	none
C/C(=N\Nc1ccc(S(=O)(=O)N2CCOCC2)cc1[N+](=O)[O-])C(C)C	none
CC(C)NC(=O)N(C)C[C@H]1OCc2cn(nn2)CCCC(=O)N([C@H](C)CO)C[C@@H]1C	none (no result: B2AR ag, MC4R antagonist, HTR2A ag, MC4R ag barr)
Cc1cc(F)ccc1C(O)c1ncc(-c2cccc3ccccc23)[nH]1 (centres undefined)	none (no result: B2AR ag)
Cc1ccccc1NC(=O)c1nnn(-c2ccc3c(c2)OCCO3)c1N	none
COc1ccc(NC(=O)CSc2nnc3n2CCCCC3)cc1S(=O)(=O)N(C)C	none (no result: B2AR ag)
C[C@@H]1ON(C)[C@H]2C[C@H]3c4cc(N5CCN(C)CC5)ccc4CCN3C[C@@H]12	none (no result: B2AR ag, MC4R antagonist, HTR2A ag, MC4R ag barr)
NC(=O)c1ccccc1NC(=O)C1CCCO1 (centres undefined)	none
CCC(C)Oc1nc2c(c(=O)n(C)c(=O)n2C)n1C (centres undefined)	HTR2A ag 17 | MOR ag counter inactive | HTR2A ag conf inactive
C=CCN(Cc1ccc(OC)c(OC)c1)C(=O)c1cc2cc(F)ccc2[nH]1	HTR2A ag 20.4 | MOR ag counter inactive | HTR2A ag conf inactive
COc1cc(OC)c(C=NNC(=S)NC23CC4CC(CC(C4)C2)C3)c(OC)c1	none
Cc1ccc2c(c1)CCCN2S(=O)(=O)c1cccc(C(=O)Nc2ccccc2C(=O)O)c1	HTR2A ag 15 | MOR ag counter inactive | HTR2A ag conf inactive
CCN(CC)CCNC(=O)Cc1c(C(=O)O)n(CC)c2ccccc12	none
Cc1cc2oc(=O)cc(Cn3ncc(Cl)c(Cl)c3=O)c2cc1Cl	none (no result: TAAR1 antag, TAAR1 agonist)
O=C(NCc1ccc(F)cc1)C(=O)NCC1OCCN1C(=O)c1ccc(Cl)cc1 (centres undefined)	HTR2A ag 24 | MOR ag counter inactive | HTR2A ag conf inactive
CCc1ccc(CN(C(=O)c2oc3ccccc3c2C)C2CCS(=O)(=O)C2)cc1 (centres undefined)	HTR2A ag 15.1 | MOR ag counter inactive | HTR2A ag conf inactive
Cc1ccc(CCNC(=O)C(C)n2nc(C)c3c(C)n(-c4ccccc4)nc3c2=O)cc1 (centres undefined)	none
CCOC(=O)N1CCN(C/C(C)=C/c2ccccc2)CC1	HTR2A ag 18 | MOR ag counter inactive | HTR2A ag conf 57
COc1ccc(NC(=O)N(C)C[C@H]2OCc3cnnn3CCCC(=O)N([C@H](C)CO)C[C@@H]2C)c(OC)c1	none (no result: B2AR ag, MC4R antagonist, HTR2A ag, MC4R ag barr)
CC(Sc1ccc(S(=O)(=O)N2CCOCC2)cn1)c1ccccc1Cl (centres undefined)	none
Cc1ccc2nc(N3CCN(C)CC3)c(C#N)cc2c1	none
COc1ccccc1-c1cnc(C(O)c2ccc(CN3CCCCC3)cc2)[nH]1 (centres undefined)	none (no result: B2AR ag)
COc1cccc(CNC(=O)[C@@H]2CCCN2C(=O)[C@@H]2CCCN2S(=O)(=O)c2ccc(OC)c(C)c2)c1	none (no result: B2AR ag, MC4R antagonist, MC4R ag barr)
COc1ccc(C(=O)COC(=O)c2sc(C)nc2C)cc1F	none
O=C(c1ccc(-n2cncn2)c([N+](=O)[O-])c1)N1CCN(S(=O)(=O)c2c(F)cccc2F)CC1	HTR2A ag 16 | MOR ag counter inactive | HTR2A ag conf inactive
COc1cc(NC(=O)COC(=O)CNC(=O)c2cc(C)cc(C)c2)c(C)cc1[N+](=O)[O-]	none
COc1ccc(C2C3=C(Nc4ncnn42)c2ccccc2CCC3)cc1 (centres undefined)	none
Cc1ccc(O)c(C(=O)c2cc(C#N)c(=O)n(-c3c(C)n(C)n(-c4ccccc4)c3=O)c2)c1	none
C[C@@H]1CN([C@@H](C)CO)C(=O)c2cc(Br)cnc2O[C@H]1CN(C)C(=O)C1CC1	none (no result: B2AR ag)
CCc1ccc(NC(=O)CSc2nc3nc(C)cc(C)n3n2)cc1	HTR2A ag 17.5 | MOR ag counter inactive | HTR2A ag conf inactive
CCCCN(C(=O)CSc1cc(C)c2ccccc2n1)c1c(N)n(Cc2ccccc2)c(=O)[nH]c1=O	none
O=C(CSc1ccccc1)NCc1ccco1	HTR2A ag 15.3 | MOR ag counter inactive | HTR2A ag conf inactive
Cc1ccccc1C(=O)Nc1ccnc(-c2ccncc2)n1	HTR2A ag 20 | MOR ag counter inactive | HTR2A ag conf inactive
Cn1cc(CN2CCCC(CO)(Cc3ccccc3)C2)c2ccccc21 (centres undefined)	none
O=C(c1ccccc1)c1cccs1	none
CCOc1ccc(C(=O)Nc2cc(C)on2)cc1	none
NC(=O)c1ccc(=O)n(Cc2ccc(Cl)cc2Cl)c1	none

Bioassay records (PubChem BioAssay)
